What was measured:
Mus musculus [1] = organism: Mus musculus; assay: Anticonvulsant activity measured as effective dose required to produce a response score of 2.5 in MES assay on mice; format: functional
Summary of the method: (§1)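 Male Swiss albino mice ([…]), pre-screened by passing a 5 min rotorod test. Compound in DMSO given ip, starting at 100 mg/kg, later doses raised or lowered to complete the dose-activity profile. After 30 min, 45 mA ([…]) for 0.2 s via auricular electrodes. Seizure scored 1 (no protection) to 4 (full), averaged over 5-6 mice per dose. Effective dose taken as the dose giving a score of 2.5; log value used for QSAR.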

Mus musculus [2] = organism: Mus musculus; assay: Anticonvulsant activity expressed as log(1/EDMES(2.5)) in MES assay on mice that responded a score of 2.5; format: functional; summary of the method: as §1

| SMILES | EDMES(2.5) (Mus musculus [1]) [mg/kg] | Log 1/EDMES(2.5) (Mus musculus [2]) |
| --- | --- | --- |
| CCCCOc1ccc(/C=C2\NC(=O)NC2=O)cc1 | >200 | -2.3 |
| O=C1NC(=O)/C(=C/c2ccccc2OCc2ccccc2)N1 | >200 | -2.3 |
| O=C1NC(=O)/C(=C/c2ccccc2C(F)(F)F)N1 | >200 | -2.3 |
| Cc1cccc(/C=C2\NC(=O)NC2=O)c1 | 74 | -1.87 |
| COc1ccccc1/C=C1\NC(=O)NC1=O | 84 | -1.92 |
| CC(C)(C)c1ccc(/C=C2\NC(=O)NC2=O)cc1 | >200 | -2.3 |
| O=C1NC(=O)/C(=C/c2ccc(C(F)(F)F)cc2)N1 | 64 | -1.81 |
| CCCOc1ccc(/C=C2\NC(=O)NC2=O)cc1 | 77 | -1.89 |
| O=C1NC(=O)/C(=C/c2ccco2)N1 | 167 | -2.22 |
| CCOc1ccccc1/C=C1\NC(=O)NC1=O | >200 | -2.3 |
| O=C1NC(=O)/C(=C\c2c(Cl)cccc2Cl)N1 | 72 | -1.86 |
| O=C1NC(=O)/C(=C/c2ccc(O)cc2)N1 [4-HYDROXYPHENYLMETHYLENE HYDANTOIN] | >200 | -2.3 |
| O=C1NC(=O)/C(=C/c2ccccc2Br)N1 | >200 | -2.3 |
| O=C1NC(=O)/C(=C/c2cccc([N+](=O)[O-])c2)N1 | >200 | -2.3 |
| O=C1NC(=O)C(c2ccccc2)(c2ccccc2)N1 [PHENYTOIN] | 30 | -1.48 |
| O=C1NC(=O)/C(=C/c2ccc(OCc3ccccc3)cc2)N1 | 157 | -2.2 |
| O=C1NC(=O)/C(=C/c2cccc(F)c2)N1 | 172 | -2.24 |
| Cc1ccc(/C=C2\NC(=O)NC2=O)cc1 | >200 | -2.3 |
| CN(C)c1ccc(/C=C2\NC(=O)NC2=O)cc1 | >200 | -2.3 |
| COc1ccc(/C=C2\NC(=O)NC2=O)cc1 | >200 | -2.3 |
| O=C1NC(=O)/C(=C/c2cccc3ccccc23)N1 | >200 | -2.3 |
| CC(C)c1ccc(/C=C2\NC(=O)NC2=O)cc1 | 80 | -1.9 |
| O=C1NC(=O)/C(=C/c2cccc(Oc3ccccc3)c2)N1 | >200 | -2.3 |
| O=C1NC(=O)/C(=C/c2cccc(Br)c2)N1 | 89 | -1.95 |
| O=C1NC(=O)/C(=C/c2ccccc2O)N1 | >200 | -2.3 |
| O=C1NC(=O)/C(=C/c2cccc(O)c2)N1 | >200 | -2.3 |
| CCN(CC)c1ccc(/C=C2\NC(=O)NC2=O)cc1 | >200 | -2.3 |
| N#Cc1ccc(/C=C2\NC(=O)NC2=O)cc1 | >200 | -2.3 |

| SMILES | EDMES(2.5) (Mus musculus [1]) [mg/kg] | Log 1/EDMES(2.5) (Mus musculus [2]) |
| --- | --- | --- |
| CCOc1ccc(/C=C2\NC(=O)NC2=O)cc1 | 107 | -2.03 |
| O=C1NC(=O)/C(=C/c2ccccc2)N1 | 125 | -2.1 |
| COc1ccc(/C=C2\NC(=O)NC2=O)c(OC)c1 | 175 | -2.24 |
| O=C1NC(=O)/C(=C/c2ccc(Br)cc2)N1 | >200 | -2.3 |
| O=C1NC(=O)/C(=C/c2cccs2)N1 | >200 | -2.3 |
| Cc1ccc(/C=C2\NC(=O)NC2=O)c(C)c1 | 39 | -1.59 |
| O=C1NC(=O)/C(=C/c2ccc([N+](=O)[O-])cc2)N1 | >200 | -2.3 |
| O=C1NC(=O)/C(=C/c2cccc(C(F)(F)F)c2)N1 | 115 | -2.06 |
| O=C1NC(=O)/C(=C/c2ccc3ccccc3c2)N1 | >200 | -2.3 |
| O=C1NC(=O)/C(=C/c2ccccn2)N1 | 141 | -2.15 |
| O=C1NC(=O)/C(=C/c2ccc(F)cc2)N1 | >200 | -2.3 |
| CCc1ccc(/C=C2\NC(=O)NC2=O)cc1 | 74 | -1.87 |
| O=C1NC(=O)/C(=C/C2CCCCC2)N1 | 156 | -2.19 |
| CCCCc1ccc(/C=C2\NC(=O)NC2=O)cc1 | 121 | -2.08 |
| Cc1ccccc1/C=C1\NC(=O)NC1=O | 59 | -1.77 |
| O=C1NC(=O)/C(=C/c2ccc(-c3ccccc3)cc2)N1 | >200 | -2.3 |
| O=C1NC(=O)/C(=C/c2ccc(F)c(F)c2)N1 | 121 | -2.08 |
| O=C1NC(=O)/C(=C/c2ccc(Cl)cc2)N1 | >200 | -2.3 |
| O=C1NC(=O)/C(=C/c2ccc(Cl)cc2Cl)N1 | >200 | -2.3 |
| O=C1NC(=O)/C(=C/c2cccc(Cl)c2)N1 | 82 | -1.91 |
| COc1cccc(/C=C2\NC(=O)NC2=O)c1 | >200 | -2.3 |
| O=C1NC(=O)/C(=C/c2ccccc2Cl)N1 | 198 | -2.3 |
| O=C1NC(=O)/C(=C/c2ccc3[nH]c4ccccc4c3c2)N1 | >200 | -2.3 |
| Cc1cc(C)c(/C=C2/NC(=O)NC2=O)c(C)c1 | 28 | -1.45 |
| O=C1NC(=O)/C(=C/c2c[nH]c3ccccc23)N1 | >200 | -2.3 |
| Cc1cc(C)c(/C=C2\NC(=O)NC2=O)cc1C | >200 | -2.3 |
| O=C1NC(=O)/C(=C/c2ccccc2F)N1 | >200 | -2.3 |
